eIF4E-4G inh – eIF4E/eIF4G interaction inhibition in translation initiation; P63073+Q04637; TR-FRET eIF4E-eIF4GI(517-606) binding, 2 h; inhibition, % at 21.7 µM; 220,000 compounds, 0.37% hits; AID 782;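 active = inhibition above about 30%, limit read from the data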;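 note: 0% = full FRET control wells and 100% = background wells lacking eIF4GI fragment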
UBC9 SUMO inh – inhibitors of human SUMOylation (UBC9). 290,000 compounds, 0.36% hits. HTRF SUMOylation assay, SAE1/SAE2 + UBC9, in vitro. inhibition, % at 35 µM; in the data active = inhibition above about 50%, passing the limit was not always enough; inconclusive = no clear call, values can overlap the other calls
Target sequence (P63279 whole entry, looked up): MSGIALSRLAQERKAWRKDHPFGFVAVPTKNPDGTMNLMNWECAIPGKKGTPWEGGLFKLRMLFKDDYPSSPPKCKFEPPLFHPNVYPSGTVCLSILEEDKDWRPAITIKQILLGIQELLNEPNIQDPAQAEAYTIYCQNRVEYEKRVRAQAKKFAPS
HCV core dimer – HCV core protein dimerization inhibition | TR-FRET GST/Flag-core106 dimerization, 1536-well | inhibition, % at 5 µM | 300,000 compounds, 0.33% hits | AID 1899;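 active = inhibition above the mean of all tested compounds plus 3 SD, set per screening campaign, cut at about 45% in these data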
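System: GST-tagged and Flag-tagged HCV core protein residues 1-106 / Input: core106 proteins, GST 13.5 nM and Flag 17 nM / Buffer or medium: KF-containing HEPES buffer, pH 7.45, DTT, CHAPS, BSA / Probe or stimulus: Eu-anti-GST and XL665-anti-Flag labelled anti-tag antibodies / Schedule: 4 h, 22.5 °C incubation / Technique: TR-FRET 671 and 617 nm emission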
PABP FP inh – blocks human PABP binding to poly(A) RNA | fluorescence polarization | P11940 | 290,000 compounds, 1% hits | AID 2014 | calls only at 35 µM;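 note: calls also rest on retests at 20 µM and on dose response follow-up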
eIF4H FP inh – inhibitors of RNA binding by human eIF4H; 290,000 compounds, 0.94% hits; inhibition, % at 35 µM; eIF4H fluorescence polarization binding assay; Q15056; AID 2012;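 note: calls also rest on retests at 20 µM and on dose response follow-up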
MLLE-PAM2 inh – inhibitors of microRNA-mediated deadenylation, human PABP1 MLLE binding | inhibition, % at 20 µM | P11940 | 360,000 compounds, 0.36% hits | GST-MLLE / FITC-PAM2 fluorescence polarization; in the data active = inhibition above about 35%, passing the limit was not always enough;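 note: plate controls were DMSO wells with GST-MLLE for no effect and wells lacking GST-MLLE protein for full effect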
An asterisk follows results filed as active. The list is not random: actives were taken first. Their share in the collection is about 1.8%. Unless noted, the rule behind the calls is not given here.

Results for Cc1cccc(OCc2nnc(-c3ccc(F)cc3)o2)c1 ?
MLLE-PAM2 inh: -5

Results for CC(=O)Nc1ccc(NC(=S)NC(=O)c2ccc([N+](=O)[O-])cc2)cc1 ?
eIF4E-4G inh: 1; UBC9 SUMO inh: 3; HCV core dimer: 0; PABP FP inh: inactive; eIF4H FP inh: 3; MLLE-PAM2 inh: 40*

What do the screens show for `C#CCn1c(=NC(=O)c2sc3ccccc3c2Cl)sc2cc(S(N)(=O)=O)ccc21`?
eIF4E-4G inh: 14; UBC9 SUMO inh: 45; HCV core dimer: 66*; PABP FP inh: inactive; eIF4H FP inh: 15; MLLE-PAM2 inh: 3

How did CS(=O)(=O)c1ccc(C(=O)NCC(c2ccco2)N2CCCCC2)cc1 (stereo not drawn) do in these assays?
eIF4E-4G inh: -3; UBC9 SUMO inh: 23; HCV core dimer: -6; PABP FP inh: inactive; eIF4H FP inh: 83*; MLLE-PAM2 inh: 0

How did COc1cc(C(=S)N2CCOCC2)cc(OC)c1OS(=O)(=O)c1ccc(NC(C)=O)cc1 do in these assays?
eIF4E-4G inh: -6; UBC9 SUMO inh: 11; HCV core dimer: 1; PABP FP inh: inactive; eIF4H FP inh: -7; MLLE-PAM2 inh: 14

Results for O=C(Nc1nnc(-c2cccs2)o1)c1cc(-c2ccccc2)nc2ccccc12 ?
eIF4E-4G inh: -8; UBC9 SUMO inh: -16; HCV core dimer: 27; PABP FP inh: inactive; eIF4H FP inh: 18; MLLE-PAM2 inh: -9

How did Cn1ccnc1SCC(=O)Nc1sccc1C#N do in these assays?
eIF4E-4G inh: 6; UBC9 SUMO inh: 28; HCV core dimer: 71*; PABP FP inh: inactive; eIF4H FP inh: 18; MLLE-PAM2 inh: 9

How did CC1CN(Cc2ccccc2)c2nc3c(c(=O)n(CC(N)=O)c(=O)n3C)n2C1 (stereo not drawn) do in these assays?
UBC9 SUMO inh: 11; HCV core dimer: -5; PABP FP inh: inactive; eIF4H FP inh: 1; MLLE-PAM2 inh: -4

Results for N#Cc1c(N)sc(=S)c2c1CCN(Cc1ccccc1)C2 ?
eIF4E-4G inh: -17; UBC9 SUMO inh: 67*; HCV core dimer: 57*; PABP FP inh: inactive; eIF4H FP inh: inconclusive

Results for Cc1[nH]c2ccccc2c1CCO ?
eIF4E-4G inh: 1; UBC9 SUMO inh: -1; HCV core dimer: -1; PABP FP inh: inactive; eIF4H FP inh: -9; MLLE-PAM2 inh: -8

How did CC(=O)N(C)c1ccc(C(O)(C(F)(F)F)C(F)(F)F)cc1 do in these assays?
eIF4E-4G inh: 0; UBC9 SUMO inh: 14; HCV core dimer: -1; PABP FP inh: inactive; eIF4H FP inh: 4; MLLE-PAM2 inh: -5

Results for COc1ccc(C2CC(=O)Oc3c(C(CCN4CCCC(C)C4)c4ccc(N(C)C)cc4)c(OC)cc(OC)c32)cc1 (stereo not drawn) ?
eIF4E-4G inh: 43*; UBC9 SUMO inh: -24; HCV core dimer: -14; PABP FP inh: inactive; eIF4H FP inh: 4; MLLE-PAM2 inh: 1

What do the screens show for `CCc1cccc(CC)c1-n1c(SCC(=O)N2CCCc3ccccc32)nc(O)cc1=O`?
MLLE-PAM2 inh: 18

Results for Oc1c(/C=N/Nc2cccc3cccnc23)ccc2ccccc12 ?
eIF4E-4G inh: -1; UBC9 SUMO inh: 66*; HCV core dimer: -1; PABP FP inh: inactive; eIF4H FP inh: inconclusive; MLLE-PAM2 inh: -15

Results for O=C(/C=C/c1ccco1)Oc1ccc(C(=S)N2CCOCC2)cc1 ?
eIF4E-4G inh: -2; UBC9 SUMO inh: 30; HCV core dimer: -1; PABP FP inh: active; eIF4H FP inh: 97*; MLLE-PAM2 inh: 8

How did O=[N+]([O-])c1ccc(N2CCN(CCO)CC2)cc1Sc1nc2ccccc2[nH]1 do in these assays?
eIF4E-4G inh: -9; UBC9 SUMO inh: 28; HCV core dimer: -6; PABP FP inh: inactive; eIF4H FP inh: -5; MLLE-PAM2 inh: -2

What do the screens show for `CCCC(C(=O)NCCC(C)C)N(Cc1ccccc1)C(=O)c1snc(C(N)=O)c1N` (stereo not drawn)?
UBC9 SUMO inh: -2; HCV core dimer: 7; PABP FP inh: inactive; eIF4H FP inh: -2; MLLE-PAM2 inh: 4

What do the screens show for `O=C1OC(c2cccs2)=N/C1=C/c1ccc(-c2cccc(C(=O)O)c2)o1`?
eIF4E-4G inh: 36*; UBC9 SUMO inh: 9; PABP FP inh: active; eIF4H FP inh: 89; MLLE-PAM2 inh: -87

High-throughput results from PubChem BioAssay.
